From ChEMBL document CHEMBL1137665, “Antistaphylococcal activity of CG400549, a new experimental FabI inhibitor, compared with that of other agents” (2007)
Converted amounts (≈) assume the structure as drawn.

Tests used:
[1] = tested on: Staphylococcus aureus; experiment: Antimicrobial activity against methicillin-susceptible Staphylococcus aureus by agar dilution CLSI method; assay type: functional
Outline: (§1)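 CLSI agar dilution MIC against S. aureus clinical isolates. Calcium was added to the medium for daptomycin testing. Vancomycin plates were read after a full 24-h incubation.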

[2] = tested on: Staphylococcus aureus; experiment: Antimicrobial activity against methicillin-resistant Staphylococcus aureus by agar dilution CLSI method; assay type: functional; outline: as §1
[3] = tested on: Staphylococcus aureus; experiment: Antimicrobial activity against vancomycin-intermediate Staphylococcus aureus 555 Hershey after 14 passages with CG400549 measured after 10 antibiotic-free subculture by multi-step resistance selection technique; assay type: functional
Outline: (§2)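 Multistep-selected mutants (daily passage at subinhibitory drug levels) then subcultured 10 times daily on antibiotic-free medium; MIC redetermined afterwards and compared with the MIC recorded at the end of selection; clone identity to parent checked by pulsed-field gel electrophoresis.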

[4] = tested on: Staphylococcus aureus; experiment: Antimicrobial activity against vancomycin-resistant Staphylococcus aureus 509 Michigan after 28 passages with Linezolid measured after 10 antibiotic-free subculture by multi-step resistance selection technique; assay type: functional; outline: as §2
[5] = tested on: Staphylococcus aureus; experiment: microbe, parasite or virus in culture; conditions: 543
[6] = tested on: Staphylococcus aureus; experiment: Antimicrobial activity against vancomycin-intermediate Staphylococcus aureus 555 Hershey by agar dilution CLSI method; assay type: functional
Outline: (§3)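 Agar dilution MIC per CLSI methodology; calcium supplemented for daptomycin testing; vancomycin plates read after a full 24-h incubation.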

[7] = tested on: Staphylococcus aureus; experiment: Antimicrobial activity against methicillin-susceptible Staphylococcus aureus 540 after 50 passages by multi-step resistance selection technique
[8] = tested on: Staphylococcus aureus; experiment: Antimicrobial activity against panton-valentine leukocidin-positive community-acquired methicillin-resistant Staphylococcus aureus 490 after 50 passages by multi-step resistance selection technique
[9] = tested on: Staphylococcus aureus; experiment: microbe, parasite or virus in culture; conditions: 525
[10] = tested on: Staphylococcus aureus; experiment: Antimicrobial activity against vancomycin-intermediate Staphylococcus aureus 504 after 50 passages by multi-step resistance selection technique; assay type: functional
Outline: (§4)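 Multistep selection: S. aureus strains (MSSA and MRSA, including VISA and VRSA) were passaged serially once daily in subinhibitory concentrations of each antimicrobial. Mutant and parent identities were confirmed by pulsed-field gel electrophoresis at the end of the study. Mutant MIC stability was checked after 10 daily subcultures on antibiotic-free media.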

[11] = tested on: Staphylococcus aureus; experiment: Antimicrobial activity against vancomycin-intermediate Staphylococcus aureus 504 after 22 passages with Linezolid measured after 10 times antibiotic-free subculture by multi-step resistance selection technique; assay type: functional; outline: as §2
[12] = tested on: Staphylococcus aureus; experiment: Antimicrobial activity against community-acquired vancomycin-intermediate Staphylococcus aureus 504 by agar dilution CLSI method; assay type: functional; outline: as §1
[13] = tested on: Staphylococcus aureus; experiment: Antimicrobial activity against vancomycin-intermediate Staphylococcus aureus 555 Hershey after 50 passages by multi-step resistance selection technique; assay type: functional
Outline: (§5)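 Multistep selection: 10 S. aureus strains (8 MRSA incl. two VRSA, two VISA; 2 MSSA) serially passaged daily at subinhibitory concentrations of each antimicrobial; MICs of mutants retested and compared with parent; clone identity versus parent confirmed by pulsed-field gel electrophoresis at study end.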

[14] = tested on: Staphylococcus aureus; experiment: Antimicrobial activity against vancomycin-resistant Staphylococcus aureus 509 Michigan by agar dilution CLSI method; assay type: functional; outline: as §3
[15] = tested on: Staphylococcus aureus; experiment: microbe, parasite or virus in culture; conditions: 547
[16] = tested on: Staphylococcus aureus; experiment: microbe, parasite or virus in culture; conditions: 481
[17] = tested on: Staphylococcus aureus; experiment: Antimicrobial activity against vancomycin-resistant Staphylococcus aureus 509 Michigan after 20 passages with daptomycin measured after 10 antibiotic-free subculture by multi-step resistance selection technique; assay type: functional; outline: as §2
[18] = tested on: Staphylococcus aureus; experiment: Antimicrobial activity against vancomycin-resistant Staphylococcus aureus 509 Michigan after 14 passages with CG400549 measured after 10 antibiotic-free subculture by multi-step resistance selection technique; assay type: functional; outline: as §2
[19] = tested on: Staphylococcus aureus; experiment: Antimicrobial activity against vancomycin-resistant Staphylococcus aureus 510 Hershey by agar dilution CLSI method; assay type: functional; outline: as §3
[20] = tested on: Staphylococcus aureus; experiment: Antimicrobial activity against vancomycin-resistant Staphylococcus aureus 510 Hershey after 14 passages with CG400549 measured after 10 antibiotic-free subculture by multi-step resistance selection technique; assay type: functional; outline: as §2
[21] = tested on: Staphylococcus aureus; experiment: Antimicrobial activity against methicillin-susceptible Staphylococcus aureus 543 after single-step resistance selection by agar dilution CLSI method; assay type: functional
Outline: (§6)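 Single-step selection on drug-containing agar across 10 strains (2 MSSA, 8 MRSA, including VRSA and VISA). Colonies arising on confluent background growth were retested by CLSI agar dilution MIC. Resistance was defined as an MIC more than 4× the parent MIC.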

[22] = tested on: Staphylococcus aureus; experiment: Antimicrobial activity against methicillin-susceptible Staphylococcus aureus 543 after 15 passages with Linezolid measured after 10 antibiotic-free subculture by multi-step resistance selection technique; assay type: functional
Outline: (§7)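 Mutants from multistep daily serial passage in subinhibitory drug were then subcultured daily 10 times on antibiotic-free medium. MIC was redetermined after these subcultures to assess stability. Clone identity was checked by pulsed-field gel electrophoresis.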

[23] = tested on: Staphylococcus aureus; experiment: Antimicrobial activity against methicillin-resistant vancomycin-intermediate Staphylococcus aureus 504 after single-step resistance selection by agar dilution CLSI method; assay type: functional; outline: as §6
[24] = tested on: Staphylococcus aureus; experiment: Antimicrobial activity against methicillin-resistant Staphylococcus aureus 490 after single-step resistance selection by agar dilution CLSI method; assay type: functional; outline: as §6
[25] = tested on: Staphylococcus aureus; experiment: Antimicrobial activity against methicillin-resistant Staphylococcus aureus 481 after single-step resistance selection by agar dilution CLSI method; assay type: functional; outline: as §6
[26] = tested on: Staphylococcus aureus; experiment: Antimicrobial activity against vancomycin-resistant Staphylococcus aureus 510 Hershey after 50 passages by multi-step resistance selection technique; assay type: functional; outline: as §5
[27] = tested on: Staphylococcus aureus; experiment: Antimicrobial activity against methicillin-susceptible Staphylococcus aureus 540 after 36 passages by multi-step resistance selection technique; assay type: functional
Outline: (§8)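 Multistep selection by daily serial passage of each strain in subinhibitory drug concentrations for the stated number of passages. Mutant MIC was then determined. Identity of mutants and parents was confirmed by pulsed-field gel electrophoresis.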

[28] = tested on: Staphylococcus aureus; experiment: Antimicrobial activity against methicillin-resistant Staphylococcus aureus 547 after single-step resistance selection by agar dilution CLSI method; assay type: functional; outline: as §6
[29] = tested on: Staphylococcus aureus; experiment: Antimicrobial activity against methicillin-susceptible Staphylococcus aureus 540 after single-step resistance selection by agar dilution CLSI method; assay type: functional; outline: as §6
[30] = tested on: Staphylococcus aureus; experiment: Antimicrobial activity against methicillin-resistant Staphylococcus aureus 547 after 48 passages with Linezolid measured after 10 antibiotic-free subculture by multi-step resistance selection technique; assay type: functional; outline: as §7
[31] = tested on: Staphylococcus aureus; experiment: Antimicrobial activity against methicillin and vancomycin-resistant Staphylococcus aureus 509 after single-step resistance selection by agar dilution CLSI method; assay type: functional; outline: as §6
[32] = tested on: Staphylococcus aureus; experiment: Antimicrobial activity against panton-valentine leukocidin-positive community-acquired methicillin-resistant Staphylococcus aureus 490 after 22 passages by multi-step resistance selection technique; assay type: functional; outline: as §5
[33] = tested on: Staphylococcus aureus; experiment: Antimicrobial activity against methicillin-resistant Staphylococcus aureus 525 after single-step resistance selection by agar dilution CLSI method; assay type: functional; outline: as §6
[34] = tested on: Staphylococcus aureus; experiment: Antimicrobial activity against methicillin-susceptible Staphylococcus aureus 540 after 36 passages with Linezolid measured after 10 antibiotic-free subculture by multi-step resistance selection technique; assay type: functional; outline: as §7
[35] = tested on: Staphylococcus aureus; experiment: Antimicrobial activity against methicillin-susceptible Staphylococcus aureus 543 after 15 passages by multi-step resistance selection technique; assay type: functional; outline: as §8
[36] = tested on: Staphylococcus aureus; experiment: Antimicrobial activity against methicillin and vancomycin-resistant Staphylococcus aureus 510 after single-step resistance selection by agar dilution CLSI method; assay type: functional; outline: as §6
[37] = tested on: Staphylococcus aureus; experiment: Antimicrobial activity against vancomycin-resistant Staphylococcus aureus 509 Michigan after 28 passages by multi-step resistance selection technique; assay type: functional; outline: as §5
[38] = tested on: Staphylococcus aureus; experiment: Antimicrobial activity against methicillin-resistant Staphylococcus aureus 547 after 48 passages by multi-step resistance selection technique; assay type: functional; outline: as §8
[39] = tested on: Staphylococcus aureus; experiment: Antimicrobial activity against panton-valentine leukocidin-negative community-acquired methicillin-resistant Staphylococcus aureus 481 after 37 passages by multi-step resistance selection technique; assay type: functional; outline: as §8
[40] = tested on: Staphylococcus aureus; experiment: Antimicrobial activity against vancomycin-intermediate Staphylococcus aureus 504 after 22 passages by multi-step resistance selection technique; assay type: functional; outline: as §4
[41] = tested on: Staphylococcus aureus; experiment: Antimicrobial activity against panton-valentine leukocidin-negative community-acquired methicillin-resistant Staphylococcus aureus 481 after 37 passages with Linezolid measured after 10 antibiotic-free subculture by multi-step resistance selection technique; assay type: functional; outline: as §7
[42] = tested on: Staphylococcus aureus; experiment: Antimicrobial activity against methicillin-resistant vancomycin-intermediate Staphylococcus aureus 555 after single-step resistance selection by agar dilution CLSI method; assay type: functional; outline: as §6
[43] = tested on: Staphylococcus aureus; experiment: Antimicrobial activity against panton-valentine leukocidin-positive community-acquired methicillin-resistant Staphylococcus aureus 490 after 22 passages with Linezolid measured after 10 antibiotic-free subculture by multi-step resistance selection technique; assay type: functional; outline: as §2

## C[C@H]1COc2c(N3CCN(C)CC3)c(F)cc3c(=O)c(C(=O)O)cn1c23.C[C@H]1COc2c(N3CCN(C)CC3)c(F)cc3c(=O)c(C(=O)O)cn1c23.O [LEVOFLOXACIN]
[1]
  MIC50: 0.25 µg/mL
  MIC90: 4 µg/mL
[2]
  MIC50: 1 µg/mL
  MIC90: > 32 µg/mL

## CN[C@H](CC(C)C)C(=O)N[C@H]1C(=O)N[C@@H](CC(N)=O)C(=O)N[C@H]2C(=O)N[C@H]3C(=O)N[C@H](C(=O)N[C@H](C(=O)O)c4cc(O)cc(O)c4-c4cc3ccc4O)[C@H](O)c3ccc(c(Cl)c3)Oc3cc2cc(c3O[C@@H]2O[C@H](CO)[C@@H](O)[C@H](O)[C@H]2O[C@H]2C[C@](C)(N)[C@H](O)[C@H](C)O2)Oc2ccc(cc2Cl)[C@H]1O [VANCOMYCIN]
[3]
  MIC: 8 µg/mL (≈ 5.52 µM)
[4]
  MIC: > 64 µg/mL
[5]
  MIC: 8 µg/mL (≈ 5.52 µM)
[1]
  MIC50: 1 µg/mL (≈ 0.69 µM)
  MIC90: 2 µg/mL (≈ 1.38 µM)
[6]
  MIC: 8 µg/mL (≈ 5.52 µM)
[2]
  MIC50: 1 µg/mL (≈ 0.69 µM)
  MIC90: 2 µg/mL (≈ 1.38 µM)
[7]
  MIC: 8 µg/mL (≈ 5.52 µM)
[8]
  MIC: 8 µg/mL (≈ 5.52 µM)
[9]
  MIC: 8 µg/mL (≈ 5.52 µM)
[10]
  MIC: 8 µg/mL (≈ 5.52 µM)
[11]
  MIC: 8 µg/mL (≈ 5.52 µM)
[12]
  MIC: 8 µg/mL (≈ 5.52 µM)
[13]
  MIC: 8 µg/mL (≈ 5.52 µM)
[14]
  MIC: > 64 µg/mL
[15]
  MIC: 8 µg/mL (≈ 5.52 µM)
[16]
  MIC: 8 µg/mL (≈ 5.52 µM)
[17]
  MIC: 32 µg/mL (≈ 22.1 µM)
[18]
  MIC: 16 µg/mL (≈ 11 µM)
[19]
  MIC: 64 µg/mL (≈ 44.2 µM)
[20]
  MIC: 16 µg/mL (≈ 11 µM)

## CC(=O)NC[C@H]1CN(c2ccc(N3CCOCC3)c(F)c2)C(=O)O1 [LINEZOLID]
[21]
  MIC: 0.5 µg/mL (≈ 1.48 µM)
[22]
  MIC: 32 µg/mL (≈ 94.9 µM)
[4]
  MIC: 32 µg/mL (≈ 94.9 µM)
[23]
  MIC: 0.5 µg/mL (≈ 1.48 µM)
[24]
  MIC: 0.5 µg/mL (≈ 1.48 µM)
[25]
  MIC: 0.5 µg/mL (≈ 1.48 µM)
[26]
  MIC: 16 µg/mL (≈ 47.4 µM)
[27]
  MIC: 32 µg/mL (≈ 94.9 µM)
[28]
  MIC: 0.5 µg/mL (≈ 1.48 µM)
[29]
  MIC: 0.5 µg/mL (≈ 1.48 µM)
[30]
  MIC: 32 µg/mL (≈ 94.9 µM)
[1]
  MIC50: 1 µg/mL (≈ 2.96 µM)
  MIC90: 2 µg/mL (≈ 5.93 µM)
[31]
  MIC: 0.5 µg/mL (≈ 1.48 µM)
[2]
  MIC50: 1 µg/mL (≈ 2.96 µM)
  MIC90: 2 µg/mL (≈ 5.93 µM)
[32]
  MIC: 32 µg/mL (≈ 94.9 µM)
[33]
  MIC: 0.5 µg/mL (≈ 1.48 µM)
[34]
  MIC: 16 µg/mL (≈ 47.4 µM)
[11]
  MIC: 8 µg/mL (≈ 23.7 µM)
[12]
  MIC: 1 µg/mL (≈ 2.96 µM)
[35]
  MIC: 32 µg/mL (≈ 94.9 µM)
[36]
  MIC: 0.5 µg/mL (≈ 1.48 µM)
[37]
  MIC: 16 µg/mL (≈ 47.4 µM)
[38]
  MIC: 32 µg/mL (≈ 94.9 µM)
[39]
  MIC: 32 µg/mL (≈ 94.9 µM)
[40]
  MIC: 8 µg/mL (≈ 23.7 µM)
[41]
  MIC: 32 µg/mL (≈ 94.9 µM)
[42]
  MIC: 0.5 µg/mL (≈ 1.48 µM)
[43]
  MIC: 32 µg/mL (≈ 94.9 µM)

## CC[C@H]1OC(=O)[C@H](C)[C@@H](O[C@H]2C[C@@](C)(OC)[C@@H](O)[C@H](C)O2)[C@H](C)[C@@H](O[C@@H]2O[C@H](C)C[C@H](N(C)C)[C@H]2O)[C@](C)(O)C[C@@H](C)CN(C)[C@H](C)[C@@H](O)[C@]1(C)O [AZITHROMYCIN]
[1]
  MIC50: 1 µg/mL (≈ 1.34 µM)
  MIC90: > 64 µg/mL
[2]
  MIC50: > 64 µg/mL
